This note sets out measurements from paper PMC7007182 (Molecular imaging and biology, 2020).

The nature of data set [1]: MicroPET/CT imaging, GPC3-positive HepG2 tumor model. In kind it is in vivo, nude mice. The note with it: nude, mouse, iv, 5.55 MBq, total radioactivity. The procedure, abridged:
(§1)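 Nude mice carried subcutaneous HepG2 or McA-RH7777 xenografts (n = 3 per group). Each received 5.55 MBq tracer i.v. under isoflurane. 10-min static microPET/CT scans at 30, 60 and 120 min; 3D-OSEM reconstruction, CT attenuation correction, decay-corrected. %ID/g from ROIs drawn over entire organs. Tumor/muscle, tumor/liver and tumor/kidney ratios calculated from PET data. Mean ± SD; ANOVA or t test.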

The nature of data set [2]: Ex vivo biodistribution, HepG2 tumor model. In kind it is in vivo, mice. To be noted: mouse, total radioactivity.
Another data set has as its system HepG2 cells. Kind of data set: Internalization in HepG2 cells. To be noted: HepG2 cells at 2 h. In kind it is cell-based.
The nature of data set [3]: In vitro stability in mouse serum. In kind it is in vitro ADME. To be noted: mouse serum at 37 °C, 2 h incubation, HPLC analysis. In short, it runs like this:
(§2)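 Radiotracer prepared by Al[18F]F chelation: peptide, AlCl3, acetic acid and acetonitrile with [18F]fluoride, heated at 100 °C for 10 min. Product purified on a C18 cartridge, eluted with ethanol/10 mM HCl, diluted in saline and sterile-filtered. Incubated 2 h in PBS (room temperature) or mouse serum (37 °C). Percent intact tracer by reverse-phase HPLC.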

Data set [4] deals with GPC3-positive HepG2 cells. Kind of data set: Cellular uptake in GPC3-positive HepG2 cells. In kind it is cell-based. The note with it: 60 min incubation, peak value; n = 4/group, mean ± SD. The procedure, abridged:
(§3)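 Uptake of the Al[18F]F-labelled peptide (radiochemical purity >97 % by HPLC) was measured as a time course in GPC3-positive HepG2 and GPC3-negative McA-RH7777 cells. Uptake is expressed as a percentage. n = 4 per group; mean ± SD.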

Data set [5] relates to GPC3-positive HepG2 cells. Put plainly: Cell efflux in GPC3-positive HepG2 cells. In kind it is cell-based. The note with it: for cell-associated radioactivity at end of efflux study: end of 1 h efflux study; for cell-associated radioactivity at start of efflux study: start of 1 h efflux study. The procedure, abridged:
(§4)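 Efflux of the Al[18F]F-chelated radiolabelled peptide was followed over time in GPC3-positive HepG2 and GPC3-negative McA-RH7777 hepatoma cells. Cell-associated radioactivity was tracked across the efflux period. n = 4 per group; mean ± SD.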

Data set [6] in a line: In vitro stability in PBS. In kind it is physicochemical. The note with it: PBS at room temperature, 2 h incubation, HPLC analysis. In short, it runs like this:
as §2

Data set [7] is described as follows: MicroPET/CT imaging, GPC3-negative McA-RH7777 tumor model. In kind it is in vivo, nude mice. The note with it: nude, mouse, iv, 5.55 MBq, total radioactivity. In short, it runs like this:
as §1

The test system of data set [8] is GPC3-negative McA-RH7777 cells. Kind of data set: Cellular uptake in GPC3-negative McA-RH7777 cells. The note with it: 60 min incubation; n = 4/group, mean ± SD. In kind it is cell-based. The procedure, abridged:
as §3

Data set [9] deals with GPC3-negative McA-RH7777 cells. Kind of data set: Cell efflux in GPC3-negative McA-RH7777 cells. The note with it: efflux study. In kind it is cell-based. In short, it runs like this:
as §4

Residues, ends and D or L forms follow the SMILES beside them. *: point of attachment. NOTA(2S-Bn(4-NHCS)) = O=C(O)CN1CCN(CC(=O)O)C[C@H](Cc2ccc(NC(=S)*)cc2)N(CC(=O)O)CC1 Some results are limits rather than exact numbers.

On to `CC(C)C[C@H](NC(=O)[C@H](CCCNC(=N)N)NC(=S)Nc1ccc(C[C@H]2CN(CC(=O)O)CCN(CC(=O)O)CCN2CC(=O)O)cc1)C(=O)N[C@@H](CC(N)=O)C(=O)N[C@H](C(=O)NCC(=O)NCC(=O)N[C@H](C(=O)N[C@@H](Cc1ccc(O)cc1)C(=O)N[C@@H](Cc1ccccc1)C(=O)N[C@@H](CC(C)C)C(=O)N[C@H](C(=O)N[C@H](C(=O)N[C@@H](CCCNC(=N)N)C(=O)N[C@@H](CCC(N)=O)C(=O)O)[C@@H](C)O)[C@@H](C)O)[C@@H](C)O)C(C)C` [Al[^18F]F-GP2076] ({NOTA(2S-Bn(4-NHCS))}-RLNVGGTYFLTTRQ-OH; N-terminus and C-terminus assumed) [listing 1 of 2 here], for which the tissue to tissue ratio at 1 h turned out to be 0.31 ± 0.04 in data set [1] (HepG2 tumor / kidneys), 0.59 ± 0.14 in data set [1] (HepG2 tumor / liver) and 5.13 ± 2.08 in data set [1] (HepG2 tumor / muscle). In addition, the tissue to tissue ratio at 0.5 h in data set [1] (HepG2 tumor / liver) came out at 0.43 ± 0.06; in data set [1] (HepG2 tumor / muscle) it was 5.56 ± 1.36. The tissue to tissue ratio at 2 h stood at 0.46 ± 0.4 in [1] (HepG2 tumor / liver) and 2.68 ± 0.29 in data set [1] (HepG2 tumor / muscle). Moreover, the tissue uptake at 0.5 h was found to be 2.2 ± 0.36 %ID/g in data set [1] (HepG2 tumor), 9.83 ± 3.69 %ID/g in data set [1] (kidneys) and 5.1 ± 0.53 %ID/g in [1] (liver). Also, the tissue uptake at 1 h in data set [1] (HepG2 tumor) was found to be 2.13 ± 0.55 %ID/g; in [1] (kidneys), 7.03 ± 2.32 %ID/g; in [1] (liver) it was 3.7 ± 0.98 %ID/g; in data set [2] (HepG2 tumor) it was 1.13 ± 0.02 %ID/g; in data set [2] (liver) it was 2.3 ± 0.56 %ID/g. Moreover, the tissue uptake at 2 h in data set [1] (HepG2 tumor) worked out at 0.73 ± 0.32 %ID/g.
As for `CC(C)C[C@H](NC(=O)[C@H](CCCNC(=N)N)NC(=S)Nc1ccc(C[C@H]2CN(CC(=O)O)CCN(CC(=O)O)CCN2CC(=O)O)cc1)C(=O)N[C@@H](CC(N)=O)C(=O)N[C@H](C(=O)NCC(=O)NCC(=O)N[C@H](C(=O)N[C@@H](Cc1ccc(O)cc1)C(=O)N[C@@H](Cc1ccccc1)C(=O)N[C@@H](CC(C)C)C(=O)N[C@H](C(=O)N[C@H](C(=O)N[C@@H](CCCNC(=N)N)C(=O)N[C@@H](CCC(N)=O)C(=O)O)[C@@H](C)O)[C@@H](C)O)[C@@H](C)O)C(C)C` [Al[^18F]F-GP2076] ({NOTA(2S-Bn(4-NHCS))}-RLNVGGTYFLTTRQ-OH; N-terminus and C-terminus assumed) [listing 2 of 2 here], the internalization with HepG2 cells is recorded as < 10 % of cell uptake. Also, the “intact radiotracer in mouse serum” value in [3] was more than 95%. For the same compound, the “cell uptake in HepG2 cells” value in [4] turned out to be 1.08 ± 0.04%. In [5], the “cell-associated radioactivity at end of efflux study” value amounted to 0.21% and the “cell-associated radioactivity at start of efflux study” value is on record as 1.04%. For the same compound, the “intact radiotracer in PBS” value in [6] was more than 95%.
Consider `CC(C)C[C@H](NC(=O)[C@H](CCCNC(=N)N)NC(=O)[C@H](CC(N)=O)NC(=O)[C@H](CC(=O)O)NC(=O)[C@H](CCCNC(=N)N)NC(=O)CNC(=O)CNC(=O)CNC(=S)Nc1ccc(C[C@H]2CN(CC(=O)O)CCN(CC(=O)O)CCN2CC(=O)O)cc1)C(=O)N[C@@H](CC(N)=O)C(=O)N[C@H](C(=O)NCC(=O)NCC(=O)N[C@H](C(=O)N[C@@H](Cc1ccc(O)cc1)C(=O)N[C@@H](Cc1ccccc1)C(=O)N[C@@H](CC(C)C)C(=O)N[C@H](C(=O)N[C@H](C(=O)N[C@@H](CCCNC(=N)N)C(=O)N[C@@H](CCC(N)=O)C(=O)O)[C@@H](C)O)[C@@H](C)O)[C@@H](C)O)C(C)C` [Al[^18F]F-GP2633] ({NOTA(2S-Bn(4-NHCS))}-GGGRDNRLNVGGTYFLTTRQ-OH; N-terminus and C-terminus assumed) [listing 1 of 2 here], for which the figures for the tissue to tissue ratio at 0.5 h in data set [7] (McA-RH7777 tumor / muscle), in data set [1] (HepG2 tumor / liver) and in [1] (HepG2 tumor / muscle) were 3.87 ± 1.97, 1.77 ± 0.2 and 9.11 ± 0.79, respectively. In addition, the tissue to tissue ratio at 1 h is 6.2 ± 2.67 in [7] (McA-RH7777 tumor / muscle), 0.09 ± 0.01 in data set [1] (HepG2 tumor / kidneys), 2 ± 0.18 in data set [1] (HepG2 tumor / liver) and 12.2 ± 0.62 in data set [1] (HepG2 tumor / muscle). Besides, the tissue uptake at 0.5 h in data set [7] (McA-RH7777 tumor) came out at 1.75 ± 0.05 %ID/g; in [1] (HepG2 tumor), 3.13 ± 0.31 %ID/g; in data set [1] (kidneys), 39.4 ± 0.98 %ID/g; in data set [1] (liver), 1.8 ± 0.36 %ID/g. The tissue uptake at 1 h came out at 1.64 ± 0.03 %ID/g in data set [7] (McA-RH7777 tumor); 3.37 ± 0.35 %ID/g in data set [1] (HepG2 tumor); 36.9 ± 2.05 %ID/g in data set [1] (kidneys); 1.7 ± 0.26 %ID/g in data set [1] (liver); 1.96 ± 0.29 %ID/g in data set [2] (HepG2 tumor); 0.97 ± 0.07 %ID/g in data set [2] (liver). Also, the results for the tissue uptake at 2 h in data set [7] (McA-RH7777 tumor) and in data set [1] (HepG2 tumor) were 0.66 ± 0.06 %ID/g and 1.3 ± 0.17 %ID/g, respectively. Moreover, the tissue to tissue ratio at 2 h in data set [1] (HepG2 tumor / liver) is 1.28 ± 0.25; in data set [1] (HepG2 tumor / muscle) it was 6.2 ± 1.8.
`CC(C)C[C@H](NC(=O)[C@H](CCCNC(=N)N)NC(=O)[C@H](CC(N)=O)NC(=O)[C@H](CC(=O)O)NC(=O)[C@H](CCCNC(=N)N)NC(=O)CNC(=O)CNC(=O)CNC(=S)Nc1ccc(C[C@H]2CN(CC(=O)O)CCN(CC(=O)O)CCN2CC(=O)O)cc1)C(=O)N[C@@H](CC(N)=O)C(=O)N[C@H](C(=O)NCC(=O)NCC(=O)N[C@H](C(=O)N[C@@H](Cc1ccc(O)cc1)C(=O)N[C@@H](Cc1ccccc1)C(=O)N[C@@H](CC(C)C)C(=O)N[C@H](C(=O)N[C@H](C(=O)N[C@@H](CCCNC(=N)N)C(=O)N[C@@H](CCC(N)=O)C(=O)O)[C@@H](C)O)[C@@H](C)O)[C@@H](C)O)C(C)C` [Al[^18F]F-GP2633] ({NOTA(2S-Bn(4-NHCS))}-GGGRDNRLNVGGTYFLTTRQ-OH; N-terminus and C-terminus assumed) [listing 2 of 2 here]: the internalization in the data set on HepG2 cells is < 10 % of cell uptake. Moreover, the “intact radiotracer in mouse serum” value in [3] is listed as more than 98%. In addition, the “cellular uptake in McA-RH7777 cells” value in data set [8] is 0.30 ± 0.03%. In data set [4], the “cell uptake in HepG2 cells” value is given as 1.15 ± 0.05%. For the same compound, in data set [5], the “cell-associated radioactivity at end of efflux study” value is given as 0.27% and the “cell-associated radioactivity at start of efflux study” value is given as 1.13%. The “time for radioactivity to wash out to the baseline” value in data set [9] is listed as not above 5 min. Besides, the “intact radiotracer in PBS” value in data set [6] was more than 98%.

One may read the tissue uptake as the share of the injected amount in each gram of the tissue.
